This note sets out measurements from ChEMBL document CHEMBL1153988 (J Med Chem, 2009).

Active and inactive are the calls of the source. The rule behind the calls is not given here.

Data set [1] has as its system Mus musculus. In words: Anticonvulsant activity in CF1 albino mouse assessed as protection against maximal electroshock-induced seizures at 30 mg/kg, ip after 4 hrs. The arrangement: dose 30 mg/kg. It counts as functional, organism-based. The gist of the method: (§1)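 Adult male CF no. 1 albino mice (18-25 g). Test compound suspended in 0.5% methylcellulose and given intraperitoneally at 0.01 mL/g body weight. Maximal electroshock challenge at the stated time. Read-out is the number of animals protected over the number tested; neurotoxicity is scored in parallel.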

Data set [2] concerns Mus musculus. In words: Anticonvulsant activity in CF1 albino mouse assessed as protection against maximal electroshock-induced seizures at 100 mg/kg, ip after 4 hrs. Type of data set: functional, organism-based. Also on record: dose 100 mg/kg. A digest of the protocol:
as §1

Data set [3] deals with Mus musculus. In words: Anticonvulsant activity in CF1 albino mouse assessed as protection against maximal electroshock-induced seizures at 300 mg/kg, ip after 4 hrs. Type of data set: functional, organism-based. The arrangement: dose 300 mg/kg. A digest of the protocol: as §1
The subject of data set [4] is Mus musculus. Put plainly: Anticonvulsant activity in CF1 albino mouse assessed as protection against scMet-induced seizures at 30 mg/kg, ip after 0.5 hrs. Type of data set: functional, organism-based. Also on record: dose 30 mg/kg. A digest of the protocol:
(§2)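 Adult male CF no. 1 albino mice (18-25 g) dosed intraperitoneally with compound suspended in 0.5% methylcellulose (0.01 mL/g). Convulsant challenge given subcutaneously as a 0.85% pentylenetetrazol solution in 0.9% saline. Read-out is animals protected over animals tested, with neurotoxicity scored in parallel.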

Data set [5] concerns Mus musculus. Put plainly: Anticonvulsant activity in CF1 albino mouse assessed as protection against scMet-induced seizures at 100 mg/kg, ip after 0.5 hrs. Type of data set: functional, organism-based. Also on record: dose 100 mg/kg. The gist of the method:
as §2

Data set [6] relates to Mus musculus. Put plainly: Anticonvulsant activity in CF1 albino mouse assessed as protection against scMet-induced seizures at 300 mg/kg, ip after 0.5 hrs. Also on record: dose 300 mg/kg. It counts as functional, organism-based. A digest of the protocol:
as §2

The test system of data set [7] is Mus musculus. In words: Anticonvulsant activity in CF1 albino mouse assessed as protection against scMet-induced seizures at 30 mg/kg, ip after 4 hrs. Also on record: dose 30 mg/kg. It counts as functional, organism-based. The gist of the method:
as §2

For data set [8], the system named is Mus musculus. Put plainly: Anticonvulsant activity in CF1 albino mouse assessed as protection against scMet-induced seizures at 100 mg/kg, ip after 4 hrs. It counts as functional, organism-based. The arrangement: dose 100 mg/kg. A digest of the protocol: as §2
The subject of data set [9] is Mus musculus. Put plainly: Anticonvulsant activity in CF1 albino mouse assessed as protection against scMet-induced seizures at 300 mg/kg, ip after 4 hrs. Also on record: dose 300 mg/kg. Type of data set: functional, organism-based. The gist of the method: as §2
The subject of data set [10] is Mus musculus. In words: Neurotoxicity in CF1 albino mouse at 30 mg/kg, ip after 0.5 hrs. It counts as toxicity, organism-based. The arrangement: dose 30 mg/kg, route intraperitoneal. To be noted: in vivo. The gist of the method: (§3)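 Male CF no. 1 albino mice (18-25 g) received a single ip dose as a suspension in 0.5% methylcellulose. The read-out was the number of animals showing neurotoxicity (minimal motor impairment) over the number tested.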

For data set [11], the system named is Mus musculus. In words: Neurotoxicity in CF1 albino mouse at 300 mg/kg, ip after 0.5 hrs. It counts as toxicity, organism-based. The arrangement: dose 300 mg/kg, route intraperitoneal. Conditions: in vivo. A digest of the protocol:
as §3

The subject of data set [12] is Mus musculus. Put plainly: Neurotoxicity in CF1 albino mouse at 30 mg/kg, ip after 4 hrs. It counts as toxicity, organism-based. The arrangement: dose 30 mg/kg, route intraperitoneal. Conditions: in vivo. A digest of the protocol:
as §3

The subject of data set [13] is Mus musculus. Put plainly: Neurotoxicity in CF1 albino mouse at 100 mg/kg, ip after 4 hrs. It counts as toxicity, organism-based. The arrangement: dose 100 mg/kg, route intraperitoneal. To be noted: in vivo. The gist of the method:
as §3

Data set [14] has as its system Mus musculus. In words: Neurotoxicity in CF1 albino mouse at 300 mg/kg, ip after 4 hrs. It counts as toxicity, organism-based. Also on record: dose 300 mg/kg, route intraperitoneal. To be noted: in vivo. The gist of the method:
as §3

Data set [15] concerns Rattus norvegicus. Put plainly: Anticonvulsant activity in albino Sprague-Dawley rat assessed as protection against maximal electroshock-induced seizures at 50 mg/kg, po after 4 hrs. Type of data set: functional, organism-based. The arrangement: dose 50 mg/kg. A digest of the protocol: (§4)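 Adult male Sprague-Dawley albino rats (100-150 g) dosed orally with compound suspended in 0.5% methylcellulose (0.04 mL per 10 g). Maximal electroshock challenge at the stated time. Protection is scored in 25% steps as the fraction of animals protected, with neurotoxicity recorded in parallel.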

Data set [16] has as its system Rattus norvegicus. Put plainly: Anticonvulsant activity in albino Sprague-Dawley rat assessed as protection against maximal electroshock-induced seizures at 50 mg/kg, po after 15 mins. It counts as functional. A digest of the protocol:
as §4

For data set [17], the system named is Rattus norvegicus. Put plainly: Anticonvulsant activity in albino Sprague-Dawley rat assessed as protection against maximal electroshock-induced seizures at 50 mg/kg, po after 30 mins. Type of data set: functional. The gist of the method:
as §4

The subject of data set [18] is Rattus norvegicus. Put plainly: Anticonvulsant activity in albino Sprague-Dawley rat assessed as protection against maximal electroshock-induced seizures at 50 mg/kg, po after 1 hr. It counts as functional. A digest of the protocol:
as §4

Data set [19] has as its system Rattus norvegicus. Put plainly: Anticonvulsant activity in albino Sprague-Dawley rat assessed as protection against maximal electroshock-induced seizures at 50 mg/kg, po after 2 hrs. It counts as functional. The gist of the method: as §4
For data set [20], the system named is Rattus norvegicus. Put plainly: Neurotoxicity in albino Sprague-Dawley rat at 50 mg/kg, po. Type of data set: toxicity, organism-based. The arrangement: dose 50 mg/kg, route oral. To be noted: in vivo. A digest of the protocol:
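Neurotoxicity was scored in male Sprague-Dawley albino rats (100-150 g) dosed orally with a suspension in 0.5% methylcellulose. The read-out was the fraction of animals showing neurotoxicity (minimal motor impairment).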

Data set [21] relates to Rattus norvegicus. Put plainly: Anticonvulsant activity in albino Sprague-Dawley rat assessed as protection against scMet-induced seizures at 50 mg/kg, po after 30 mins. Type of data set: functional. A digest of the protocol: (§5)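 Male Sprague-Dawley albino rats (100-150 g) were given the compound orally as a suspension in 0.5% methylcellulose. Seizures were induced by subcutaneous pentylenetetrazol, dissolved in 0.9% saline as a 2.82% solution. The read-out was animals protected over animals tested.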

Data set [22] relates to Rattus norvegicus. Put plainly: Anticonvulsant activity in albino Sprague-Dawley rat assessed as protection against scMet-induced seizures at 50 mg/kg, po after 1 hr. It counts as functional. The gist of the method: as §5
Data set [23] relates to Rattus norvegicus. Put plainly: Anticonvulsant activity in albino Sprague-Dawley rat assessed as protection against scMet-induced seizures at 50 mg/kg, po after 2 hrs. It counts as functional. The gist of the method: as §5
Data set [24] has as its system Rattus norvegicus. In words: Anticonvulsant activity in albino Sprague-Dawley rat assessed as protection against scMet-induced seizures at 50 mg/kg, po after 4 hrs. Type of data set: functional. The gist of the method:
as §5

Data set [25] relates to Mus musculus. In words: Anticonvulsant activity in CF1 albino mouse assessed as protection against maximal electroshock-induced seizures at 30 mg/kg, ip after 0.5 hrs. It counts as functional, organism-based. Also on record: dose 30 mg/kg. The gist of the method:
as §1

In data set [26] the test system is Mus musculus. Put plainly: Anticonvulsant activity in CF1 albino mouse assessed as protection against maximal electroshock-induced seizures at 100 mg/kg, ip after 0.5 hrs. It counts as functional, organism-based. The arrangement: dose 100 mg/kg. The gist of the method:
as §1

The subject of data set [27] is Mus musculus. In words: Anticonvulsant activity in CF1 albino mouse assessed as protection against maximal electroshock-induced seizures at 300 mg/kg, ip after 0.5 hrs. It counts as functional, organism-based. The arrangement: dose 300 mg/kg. A digest of the protocol:
as §1

Data set [28] concerns Rattus norvegicus. Put plainly: Anticonvulsant activity in albino Sprague-Dawley rat assessed as protection against scMet-induced seizures at 50 mg/kg, po after 15 mins. It counts as functional. A digest of the protocol:
as §5

Data set [29] concerns Mus musculus. Put plainly: Anticonvulsant activity in ip dosed CF1 albino mouse assessed as protection against 32 mA current-induced seizure by 6Hz psychomotor seizure test. Type of data set: functional. The gist of the method: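 In the 6 Hz psychomotor seizure test, male CF no. 1 albino mice (18-25 g) received the compound ip in 0.5% methylcellulose. Stimulation was at 32 or 44 mA. Doses were varied to give 3-4 points between 0% and 100% protection, and ED50 with 95% confidence interval came from probit analysis.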

On to `CC1(C)C(C)(C)C1(F)C(=O)O`, for which the Activity entry in the data set with Mus musculus [1] is “Non-toxic”; in the data set with Mus musculus [2] it was “Non-toxic”; in the data set on Mus musculus [3], “Non-toxic”; with Mus musculus [4], “Non-toxic”; in the data set with Mus musculus [5], “Non-toxic”; with Mus musculus [6] it was “Toxic”. For the same compound, the Activity entry is “Non-toxic” with Mus musculus [7]; “Non-toxic” with Mus musculus [8]; “Non-toxic” in the data set with Mus musculus [9]; “Non-toxic” in the data set on Mus musculus [10]; “Toxic” with Mus musculus [11]; “Non-toxic” with Mus musculus [12]. Also, the Activity entry with Mus musculus [13] is “Non-toxic”; with Mus musculus [14], “Non-toxic”; with Rattus norvegicus [20], “Not Active”; in the data set on Mus musculus [25] it was “Non-toxic”; with Mus musculus [26], “Non-toxic”; with Mus musculus [27], “Non-toxic”. Also, the outcome in the data set on Rattus norvegicus [15], in the data set with Rattus norvegicus [16], in the data set with Rattus norvegicus [17], in the data set on Rattus norvegicus [18], in the data set with Rattus norvegicus [19] and in the data set with Rattus norvegicus [21] was inactive. Further, the result with Rattus norvegicus [22], in the data set on Rattus norvegicus [23] and with Rattus norvegicus [24] was inactive.
As to `CNC(=O)C1(F)C(C)(C)C1(C)C`, the Activity result was “Non-toxic” in the data set with Mus musculus [1]; “Non-toxic” with Mus musculus [2]; “Non-toxic” in the data set on Mus musculus [3]; “Non-toxic” in the data set on Mus musculus [4]; “Toxic” in the data set on Mus musculus [5]; “Non-toxic” in the data set on Mus musculus [6]. The Activity result with Mus musculus [7] is “Non-toxic”; with Mus musculus [8] it was “Non-toxic”; in the data set on Mus musculus [9], “Non-toxic”; in the data set with Mus musculus [11] it was “Toxic”; with Mus musculus [13], “Non-toxic”; in the data set with Mus musculus [14], “Non-toxic”. The Activity was 100% in the data set on Rattus norvegicus [20], “Non-toxic” in the data set on Mus musculus [25], “Non-toxic” in the data set with Mus musculus [26] and “Toxic” in the data set with Mus musculus [27]. The outcome in the data set on Rattus norvegicus [28], in the data set on Rattus norvegicus [21], with Rattus norvegicus [22], with Rattus norvegicus [23] and in the data set on Rattus norvegicus [24] was inactive.
`CC[C@H](C(N)=O)N1CCCC1=O`: the ED50 with Mus musculus [29] is 19 mg/kg.
